In ChEMBL document CHEMBL5647682, “A selective PIKfyve inhibitor blocks PtdIns(3,5)P(2) production and disrupts endomembrane transport and retroviral budding” (EMBO Rep, 2008):
Blank lines part the entries; values can stand above or below the compound they belong to. Active and inactive are the calls of the source. The rule behind the calls is not given here.

Assays:
[1] = system: COS-7; experiment: Induction of EGF localization in african green monkey COS7 cells at 800 nM preincubated for 2 hrs followed by EGF stimulation and measured after 60 mins; assay type: functional, cell-based; conditions: Chlorocebus aethiops, time 3.0 hrs
[2] = Selectivity ratio of IC50 for GST-tagged Ptdlns3p P110alpha (unknown origin) to IC50 for Saccharomyces cerevisiae GST-tagged PIKfyve
[3] = target: 1-phosphatidylinositol 3-phosphate 5-kinase FAB1 (Saccharomyces cerevisiae (strain ATCC 204508 / S288c) (Baker's yeast), UniProt P34756); experiment: Inhibition of Saccharomyces cerevisiae GST-tagged Fab1 incubated for 15 mins in presence of ATP
[4] = Effect on PtdIns(4,5)P2 production in [32p]pi labelled serum stimulated mouse NIH3T3 cells at 800 nM (reference value: 487335 +/- 641); assay type: functional
Method in brief: (§1)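 Sub-confluent NIH3T3 cells in 6 cm dishes, moved to phosphate-free medium and labelled with 0.3 mCi/ml 32Pi for 1 h, then treated with or without inhibitor for 20 min. Lysis in ice-cold 1 M HCl, scraping, lipid extraction and HPLC analysis of labelled phosphoinositides.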

[5] = Effect on PtdIns4P production in [32p]pi labelled serum stimulated mouse NIH3T3 cells at 800 nM (reference value: 212147 +/- 5485); assay type: functional; method in brief: as §1
[6] = Effect on PtdIns(3,5)P2 production in [32p]pi labelled serum stimulated mouse NIH3T3 cells at 800 nM (reference value: 2219 +/- 71); assay type: functional; method in brief: as §1
[7] = system: NIH3T3; experiment: Induction of swollen vesicle phenotype in mouse NIH3T3 cells at 800 nM incubated for 120 mins by time-lapse analysis; assay type: functional, cell-based
Method in brief: (§2)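 Live imaging of NIH3T3 cells on glass-bottom dishes in phenol red-free DMEM/10% DCS at 37°C, 10% CO2. Cells given 800 nM compound and phase imaged for 120 min, frames every 10 s. Then washed, placed in drug-free medium and filmed a further 130 min.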

[8] = system: NIH3T3; experiment: Induction of cell division in mouse NIH3T3 cells at 800 nM; assay type: functional, cell-based
[9] = Inhibition of Saccharomyces cerevisiae GST-tagged PIKfyve
[10] = system: NIH3T3; experiment: Inhibition of PKB phosphorylation at Ser473 residue in mouse NIH3T3 cells at 800 nM under serum starved condition; assay type: cell-based
Method in brief: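 NIH3T3 cells, 200,000 per well, grown in DMEM/10% donor calf serum, then held 18 h in 0.1% DCS. Pretreated 15 min with vehicle (DMSO), 800 nM inhibitor, 20 nM rapamycin or 10 μM LY294002, then left unstimulated or stimulated 15 min with 10% DCS. Lysates run on 10% SDS-PAGE, PVDF immunoblot with specific antibodies.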

[11] = system: NIH3T3; experiment: Inhibition of cell growth in mouse NIH3T3 cells after 7 days; assay type: functional; conditions: time 7 day
[12] = system: MCF-10A; experiment: Induction of swollen vesicle phenotype in human MCF-10A cells at 800 nM incubated for 120 mins by time-lapse analysis; assay type: functional, cell-based
[13] = system: NIH3T3; experiment: Induction of EEA1 localization in vesicular structures of mouse NIH3T3 cells at 800 nM incubated for 2 hrs; assay type: functional, cell-based
Method in brief: (§3)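 NIH3T3 cells on coverslips, untreated or given 800 nM compound for 2 h. Fixed in 4% paraformaldehyde, permeabilized in 0.2% Triton X-100, blocked in 2% BSA, then anti-EEA1 staining. Confocal single 0.4 μm optical sections, with phase image merged onto the fluorescence image.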

[14] = system: NIH3T3; experiment: Induction of EGF localization in mouse NIH3T3 cells at 800 nM preincubated for 2 hrs followed by EGF stimulation and measured after 60 mins; assay type: functional, cell-based; conditions: time 3.0 hrs
[15] = system: MEF; experiment: Induction of swollen vesicle phenotype in MEF cells at 800 nM incubated for 120 mins by time-lapse analysis; assay type: functional, cell-based; conditions: Mus musculus
[16] = system: MDCK; experiment: Induction of swollen vesicle phenotype in MDCK cells at 800 nM incubated for 120 mins by time-lapse analysis; assay type: functional, cell-based; conditions: Canis lupus familiaris
[17] = Effect on PtdIns(3,4)P2 production in [32p]pi labelled serum stimulated mouse NIH3T3 cells at 800 nM (reference value: 1366 +/- 44); assay type: functional; method in brief: as §1
[18] = system: NIH3T3; experiment: Induction of EEA1 localization in lumenal vesicles of mouse NIH3T3 cells at 800 nM incubated for 2 hrs; assay type: functional, cell-based; method in brief: as §3
[19] = Effect on PtdIns3P production in [32p]pi labelled serum stimulated mouse NIH3T3 cells at 800 nM (reference value: 7685 +/- 307); assay type: functional; method in brief: as §1
[20] = system: COS-7; experiment: Induction of swollen vesicle phenotype in african green monkey COS-7 cells at 800 nM incubated for 120 mins by time-lapse analysis; assay type: functional, cell-based; conditions: Chlorocebus aethiops
[21] = system: NIH3T3; experiment: Reversal of swollen vesicle phenotype in mouse NIH3T3 cells expressing Fab1 assessed as reduction in number of swollen vesicles at 800 nM incubated for 2 hrs by phase contrast microscopic analysis; assay type: functional; set-up: scale not given: the % may be the effect or the level left
[22] = species on record: Homo sapiens; experiment: Inhibition of type 2 gamma PtdInsP (unknown origin) at 10 uM relative to control
[23] = system: NIH3T3; experiment: Reversal of swollen vesicle phenotype in mouse NIH3T3 cells expressing Fab1 assessed as reduction in size of swollen vesicles at 800 nM incubated for 2 hrs by phase contrast microscopic analysis; assay type: functional, cell-based
[24] = target: Phosphatidylinositol 4,5-bisphosphate 3-kinase catalytic subunit alpha isoform (Homo sapiens, UniProt P42336); experiment: Inhibition of GST-tagged Ptdlns3p P110alpha (unknown origin) expressed in baculovirus infected insect cells incubated for 15 mins in presence of ATP
[25] = Inhibition of mouse type 1 alpha PtdInsP
[26] = system: NIH3T3; experiment: Induction of CI-MPR localization in perinuclear vesicle of mouse NIH-3T3 at 800 nM incubated for 2 hrs; assay type: functional, cell-based
[27] = system: NIH3T3; experiment: Induction of swollen vesicle phenotype in mouse NIH3T3 cells incubated for 120 mins by time-lapse analysis; assay type: functional, cell-based; conditions: NIH3T3, 2 h; method in brief: as §2
[28] = system: NIH3T3; experiment: Inhibition of autophagy in mouse NIH3T3 cells transfected with GFP-tagged LC3 assessed as accumulation of LC3 in enlarged vesicles at 800 nM after 2 hrs; assay type: functional, cell-based
Method in brief: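 NIH3T3 cells transfected with GFP-LC3 (Lipofectamine 2000), examined 48 h post-transfection. Left untreated or treated 2 h with 800 nM compound, fixed in 4% paraformaldehyde, and GFP, phase and overlay images taken by confocal microscopy as 0.4 μm optical sections.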

[29] = system: NIH3T3; conditions: Mus musculus, dose 800.0 nM

1-phosphatidylinositol 3-phosphate 5-kinase FAB1, sequence (P34756 whole entry): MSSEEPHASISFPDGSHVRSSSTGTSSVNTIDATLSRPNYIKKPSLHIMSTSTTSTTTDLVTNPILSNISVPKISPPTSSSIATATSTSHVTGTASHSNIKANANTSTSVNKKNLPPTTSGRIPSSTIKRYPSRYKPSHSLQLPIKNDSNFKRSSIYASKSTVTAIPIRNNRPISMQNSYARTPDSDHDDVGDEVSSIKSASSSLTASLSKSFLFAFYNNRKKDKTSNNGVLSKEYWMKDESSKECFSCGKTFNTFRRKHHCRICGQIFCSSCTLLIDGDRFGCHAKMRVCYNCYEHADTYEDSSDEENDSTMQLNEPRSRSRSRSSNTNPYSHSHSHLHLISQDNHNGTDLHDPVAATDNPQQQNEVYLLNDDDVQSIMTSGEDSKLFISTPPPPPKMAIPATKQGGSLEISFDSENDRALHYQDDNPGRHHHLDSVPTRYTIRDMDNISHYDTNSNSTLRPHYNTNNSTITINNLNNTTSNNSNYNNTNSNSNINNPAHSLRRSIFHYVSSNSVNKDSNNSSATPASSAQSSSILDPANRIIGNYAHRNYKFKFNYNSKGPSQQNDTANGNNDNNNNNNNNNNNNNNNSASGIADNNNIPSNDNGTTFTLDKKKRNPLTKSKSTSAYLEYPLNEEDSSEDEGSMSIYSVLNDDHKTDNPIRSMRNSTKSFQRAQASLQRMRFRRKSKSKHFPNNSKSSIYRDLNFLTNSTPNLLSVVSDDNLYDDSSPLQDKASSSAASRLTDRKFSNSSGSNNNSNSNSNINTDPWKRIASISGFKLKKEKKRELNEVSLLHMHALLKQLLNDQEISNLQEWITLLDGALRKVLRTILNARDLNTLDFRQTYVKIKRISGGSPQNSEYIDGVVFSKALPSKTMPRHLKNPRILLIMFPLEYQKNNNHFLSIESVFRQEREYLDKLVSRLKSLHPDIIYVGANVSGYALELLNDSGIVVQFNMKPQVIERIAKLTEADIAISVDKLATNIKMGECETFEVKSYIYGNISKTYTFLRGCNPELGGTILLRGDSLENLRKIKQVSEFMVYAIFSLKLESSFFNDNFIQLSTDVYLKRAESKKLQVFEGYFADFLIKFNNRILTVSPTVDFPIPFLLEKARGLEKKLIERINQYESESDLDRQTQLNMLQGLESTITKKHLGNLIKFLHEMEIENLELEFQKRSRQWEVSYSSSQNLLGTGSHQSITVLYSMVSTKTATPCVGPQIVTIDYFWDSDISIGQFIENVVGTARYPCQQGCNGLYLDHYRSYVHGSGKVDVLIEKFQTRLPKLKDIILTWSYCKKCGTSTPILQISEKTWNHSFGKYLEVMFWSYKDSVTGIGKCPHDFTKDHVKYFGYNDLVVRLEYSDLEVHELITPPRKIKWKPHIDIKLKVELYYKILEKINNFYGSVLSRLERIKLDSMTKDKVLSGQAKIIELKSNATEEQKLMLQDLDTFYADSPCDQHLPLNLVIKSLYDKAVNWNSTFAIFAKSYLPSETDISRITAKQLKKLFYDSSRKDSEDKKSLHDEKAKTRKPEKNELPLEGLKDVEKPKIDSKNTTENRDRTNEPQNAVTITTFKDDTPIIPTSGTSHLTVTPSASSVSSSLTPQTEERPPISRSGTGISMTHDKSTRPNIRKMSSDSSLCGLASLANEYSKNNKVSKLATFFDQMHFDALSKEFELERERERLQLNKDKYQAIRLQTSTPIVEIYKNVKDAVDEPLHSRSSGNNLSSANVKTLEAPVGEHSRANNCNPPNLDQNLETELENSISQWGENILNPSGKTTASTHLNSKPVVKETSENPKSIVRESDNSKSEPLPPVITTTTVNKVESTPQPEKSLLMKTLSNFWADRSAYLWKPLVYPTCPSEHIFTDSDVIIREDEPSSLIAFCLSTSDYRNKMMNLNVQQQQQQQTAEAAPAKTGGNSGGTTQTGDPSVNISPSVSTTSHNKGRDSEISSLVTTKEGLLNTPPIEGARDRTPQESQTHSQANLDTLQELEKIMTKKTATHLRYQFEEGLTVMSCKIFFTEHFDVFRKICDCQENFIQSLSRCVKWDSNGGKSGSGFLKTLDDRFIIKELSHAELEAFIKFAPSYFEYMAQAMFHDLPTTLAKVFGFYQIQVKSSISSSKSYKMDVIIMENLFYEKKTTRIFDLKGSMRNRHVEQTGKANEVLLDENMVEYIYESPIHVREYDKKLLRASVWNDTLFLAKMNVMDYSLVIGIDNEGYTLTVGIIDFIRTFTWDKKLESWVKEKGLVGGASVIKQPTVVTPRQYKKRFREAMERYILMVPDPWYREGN
Phosphatidylinositol 4,5-bisphosphate 3-kinase catalytic subunit alpha isoform, sequence (P42336 whole entry, canonical isoform): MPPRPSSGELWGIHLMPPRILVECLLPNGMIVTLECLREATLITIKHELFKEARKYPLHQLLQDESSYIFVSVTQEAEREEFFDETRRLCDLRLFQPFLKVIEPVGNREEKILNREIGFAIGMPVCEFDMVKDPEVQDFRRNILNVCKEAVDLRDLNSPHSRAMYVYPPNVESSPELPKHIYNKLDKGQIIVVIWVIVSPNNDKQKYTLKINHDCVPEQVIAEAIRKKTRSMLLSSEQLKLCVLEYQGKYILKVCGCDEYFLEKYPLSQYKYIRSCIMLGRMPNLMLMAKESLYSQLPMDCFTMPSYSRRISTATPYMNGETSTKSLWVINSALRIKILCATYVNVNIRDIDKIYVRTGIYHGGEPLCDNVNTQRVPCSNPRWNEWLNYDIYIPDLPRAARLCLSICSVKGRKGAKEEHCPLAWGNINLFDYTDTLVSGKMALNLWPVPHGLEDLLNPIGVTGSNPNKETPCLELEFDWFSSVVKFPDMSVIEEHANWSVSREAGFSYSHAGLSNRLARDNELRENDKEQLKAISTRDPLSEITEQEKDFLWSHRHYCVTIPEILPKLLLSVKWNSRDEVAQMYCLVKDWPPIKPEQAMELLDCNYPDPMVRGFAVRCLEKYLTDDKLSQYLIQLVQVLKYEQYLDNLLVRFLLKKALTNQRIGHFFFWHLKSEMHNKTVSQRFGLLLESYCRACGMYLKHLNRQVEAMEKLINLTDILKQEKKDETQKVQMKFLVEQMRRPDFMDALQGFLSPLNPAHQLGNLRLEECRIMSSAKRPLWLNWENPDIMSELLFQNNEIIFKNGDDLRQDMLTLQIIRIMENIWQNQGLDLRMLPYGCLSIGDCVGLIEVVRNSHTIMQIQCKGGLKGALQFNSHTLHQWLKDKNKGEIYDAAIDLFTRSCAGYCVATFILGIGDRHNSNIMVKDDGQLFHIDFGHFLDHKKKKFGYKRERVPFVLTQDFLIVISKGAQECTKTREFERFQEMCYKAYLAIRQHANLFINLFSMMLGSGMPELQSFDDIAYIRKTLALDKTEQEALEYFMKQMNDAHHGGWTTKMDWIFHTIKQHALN

Ratio IC50 [2]: 100
IC50 [3]: > 5000 nM
IC50 [9]: 33 nM
inhibition [22]: inactive
IC50 [24]: 3300 nM
IC50 [25]: > 2000 nM
SMILES: Nc1ccc(C(=O)Nc2cccc(-c3nc(N4CCOCC4)c4oc5ncccc5c4n3)c2)cn1
Activity [1]: Active
Activity [4]: 393289
Activity [5]: 194539
Activity [6]: 465
Activity [7]: Active
Activity [8]: inactive
inhibition [10]: inactive
inhibition (INH) [11]: 25%
Activity [12]: Active
Activity [13]: Active
Activity [14]: Active
Activity [15]: Active
Activity [16]: Active
Activity [17]: 1319
Activity [18]: Active
Activity [19]: 7476
Activity [20]: Active
Activity [21]: 50%
Activity [23]: Active
Activity [26]: Active
EC50 [27]: 400 nM
Activity [28]: Active

IC50 [3]: > 10000 nM
SMILES: Oc1cccc(-c2nc(N3CCOCC3)c3oc4ncccc4c3n2)c1 [PI-103]
inhibition [29]: Active
